These results are taken from ChEMBL document CHEMBL2086300, “Synthesis and biological evaluation of imidazo[4,5-b]pyridine and 4-heteroaryl-pyrimidine derivatives as anti-cancer agents” (Eur J Med Chem, 2012).

Assay [1] deals with HCT-116. The experiment in a line: Antiproliferative activity against human HCT116 cells after 72 hrs by MTT assay. The settings on record: HCT-116, 72 h. The class given is functional. The method, boiled down:
(§1)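 HCT-116 and MCF-7 cells kept in RPMI-1640 plus 10% FBS. Cells exposed to compound for 72 h and read by MTT. GI50 obtained by non-linear regression.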

A further assay concerns MCF7. The assay is described as follows: Antiproliferative activity against human MCF7 cells after 72 hrs by MTT assay. The class given is functional. Particulars: MCF7, 72 h. The method, boiled down:
as §1
(In general: Tetrazolium assays rely on reduction of a dye to a coloured formazan, in cell work by metabolically active cells.)

Assay [2] concerns the target Cyclin-dependent kinase 1/cyclin B1 (Homo sapiens, UniProt P06493). The experiment in a line: Inhibition of CDK1/cyclin B by radiometric assay. The assay is classed as protein-complex assay. In a few lines:
(§2)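 Radiometric kinase assay run as an outsourced profiling service. IC50 taken from 10-point dose-response curves. Apparent Ki calculated from IC50 and the kinase-specific Km(ATP). Data are means of two replicates.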

Assay [3] addresses Cyclin-dependent kinase 7/ cyclin H (Homo sapiens, UniProt P50613). The experiment in a line: Inhibition of CDK7/cyclin-H by radiometric assay. The assay is classed as protein-complex assay. The method, boiled down: as §2
Another assay has as its target CDK9/cyclin T1 (Homo sapiens, UniProt P50750). The experiment in a line: Inhibition of CDK9/cyclin-T1 by radiometric assay. The assay is classed as protein-complex assay. In a few lines:
as §2

For assay [4], the system named is HCT-116. The assay is described as follows: Cell cycle arrest in human HCT116 cells at 5 times GI50 after 24 hrs by propidium iodide staining based flow cytometry. The assay is classed as functional. The method, boiled down: (§3)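 HCT-116 cells treated for 24 h at GI50, 5 × GI50 or 10 × GI50 multiples. Cells fixed and stained with propidium iodide, then DNA content read by flow cytometry. Pre-G1 fraction taken as the dead-cell population.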
For orientation: Flow cytometry measures light scatter and fluorescence of single cells or particles in a stream.

For assay [5], the system named is HCT-116. The assay is described as follows: Cell cycle arrest in human HCT116 cells assessed as accumulation at pre-G1 phase at 10 times GI50 after 24 hrs by propidium iodide staining based flow cytometry. The class given is functional. The method, boiled down:
as §3

For assay [6], the target named is CDK9/cyclin T1 (Homo sapiens) (UniProt O60563+P50750). The experiment in a line: Inhibition of CDK9/cyclin-T1 in human HCT116 cells assessed as RNAPII CTD phosphorylation at Ser-2 at 5 to 50 uM after 24 hrs by Western blotting analysis. The class given is cell-based. The settings on record: HCT-116. In a few lines:
(§4)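 HCT-116 cells cultured with 5, 25 or 50 µM for 24 h. Lysates analysed by western blot, with β-actin as internal control.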

In assay [7] the target is Cyclin-dependent kinase 7/ cyclin H (Homo sapiens) (UniProt P51946+P50613). The assay is described as follows: Inhibition of CDK7/cyclin-H in human HCT116 cells assessed as RNAPII CTD phosphorylation at Ser-5 at 5 to 50 uM after 24 hrs by Western blotting analysis. The class given is cell-based. The settings on record: HCT-116. The method, boiled down: as §4
On the technique in general: A western blot detects proteins with antibodies after separation by electrophoresis.

The test system of assay [8] is HCT-116. The experiment in a line: Induction of apoptosis in human HCT116 cells assessed as increase of caspase-3/7 activity at GI50 after 24 hrs. The assay is classed as functional, cell-based.
The test system of assay [9] is HCT-116. The assay is described as follows: Induction of apoptosis in human HCT116 cells assessed as increase of caspase-3/7 activity at 5 to 10 times GI50 after 24 hrs. The class given is functional, cell-based.
The subject of assay [10] is HCT-116. The experiment in a line: Cell cycle arrest in human HCT116 cells at GI50 after 24 hrs by propidium iodide staining based flow cytometry. The class given is functional. The method, boiled down:
as §3

Assay [11] relates to HCT-116. The assay is described as follows: Induction of apoptosis in human HCT116 cells assessed as down-regulation of Mcl-1 level at 5 to 50 uM after 24 hrs Western blot analysis. The class given is functional, cell-based. In a few lines: as §4
In assay [12] the test system is HCT-116. The assay is described as follows: Induction of apoptosis in human HCT116 cells assessed as induction of PARP cleavage at 5 to 50 uM after 24 hrs Western blot analysis. The assay is classed as functional, cell-based. The method, boiled down:
as §4

Assay [13] in a line: Selectivity ratio of Ki for CDK1/cyclin B to Ki for CDK9/cyclin-T1. In a few lines:
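Ratio of apparent Ki values for CDK1/cyclin B and CDK9/cyclin-T1. Each Ki comes from a radiometric assay, converted from 10-point-curve IC50 using Km(ATP), mean of two replicates.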

By GI50 is commonly meant the concentration that inhibits growth by half. Low values mean more potent growth inhibition, high ones less potent growth inhibition. As usually defined, the Ki is the dissociation constant of the complex between target and ligand, obtained from inhibition or displacement. High values mean weaker binding, low ones tighter binding.

The source made the active and inactive calls. No cut-off for these calls is given here.

Sequence of CDK9/cyclin T1 (O60563 whole entry): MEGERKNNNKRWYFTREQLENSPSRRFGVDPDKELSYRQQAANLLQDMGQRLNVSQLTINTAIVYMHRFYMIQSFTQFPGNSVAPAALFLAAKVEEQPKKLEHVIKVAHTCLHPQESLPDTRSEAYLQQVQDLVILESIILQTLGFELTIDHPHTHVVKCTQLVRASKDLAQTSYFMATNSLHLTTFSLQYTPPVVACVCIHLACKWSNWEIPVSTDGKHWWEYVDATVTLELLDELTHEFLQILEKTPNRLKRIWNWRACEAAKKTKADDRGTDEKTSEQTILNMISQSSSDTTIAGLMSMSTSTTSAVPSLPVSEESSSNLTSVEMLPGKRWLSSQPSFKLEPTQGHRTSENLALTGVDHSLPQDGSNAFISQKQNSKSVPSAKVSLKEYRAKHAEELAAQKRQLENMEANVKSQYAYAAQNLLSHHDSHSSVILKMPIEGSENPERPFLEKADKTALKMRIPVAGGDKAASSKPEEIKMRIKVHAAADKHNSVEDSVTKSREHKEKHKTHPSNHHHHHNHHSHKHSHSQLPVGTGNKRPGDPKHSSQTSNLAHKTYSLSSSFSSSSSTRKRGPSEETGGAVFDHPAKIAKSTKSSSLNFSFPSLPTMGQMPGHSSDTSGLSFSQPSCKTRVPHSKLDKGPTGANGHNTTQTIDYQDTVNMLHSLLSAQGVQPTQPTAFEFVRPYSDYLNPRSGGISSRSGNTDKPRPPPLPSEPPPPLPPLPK
Sequence of CDK9/cyclin T1 (P50750 whole entry): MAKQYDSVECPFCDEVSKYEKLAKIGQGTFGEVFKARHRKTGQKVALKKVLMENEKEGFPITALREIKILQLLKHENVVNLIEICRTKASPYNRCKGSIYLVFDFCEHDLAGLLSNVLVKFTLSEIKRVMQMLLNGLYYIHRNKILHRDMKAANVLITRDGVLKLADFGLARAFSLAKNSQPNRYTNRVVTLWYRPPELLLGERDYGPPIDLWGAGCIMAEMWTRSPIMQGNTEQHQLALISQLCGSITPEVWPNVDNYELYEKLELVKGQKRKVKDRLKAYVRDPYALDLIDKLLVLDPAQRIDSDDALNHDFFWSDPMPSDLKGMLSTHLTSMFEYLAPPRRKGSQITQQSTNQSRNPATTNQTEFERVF
Sequence of Cyclin-dependent kinase 1/cyclin B1 (P06493 whole entry): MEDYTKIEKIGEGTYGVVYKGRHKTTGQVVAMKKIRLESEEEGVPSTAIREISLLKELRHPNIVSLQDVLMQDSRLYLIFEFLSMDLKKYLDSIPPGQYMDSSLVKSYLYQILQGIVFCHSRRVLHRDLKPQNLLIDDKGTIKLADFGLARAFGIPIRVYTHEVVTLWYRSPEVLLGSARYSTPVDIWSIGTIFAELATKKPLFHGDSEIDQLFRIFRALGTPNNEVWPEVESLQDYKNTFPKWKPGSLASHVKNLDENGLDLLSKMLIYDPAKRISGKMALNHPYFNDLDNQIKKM
Sequence of Cyclin-dependent kinase 1/cyclin B1 (P14635 whole entry, further chain): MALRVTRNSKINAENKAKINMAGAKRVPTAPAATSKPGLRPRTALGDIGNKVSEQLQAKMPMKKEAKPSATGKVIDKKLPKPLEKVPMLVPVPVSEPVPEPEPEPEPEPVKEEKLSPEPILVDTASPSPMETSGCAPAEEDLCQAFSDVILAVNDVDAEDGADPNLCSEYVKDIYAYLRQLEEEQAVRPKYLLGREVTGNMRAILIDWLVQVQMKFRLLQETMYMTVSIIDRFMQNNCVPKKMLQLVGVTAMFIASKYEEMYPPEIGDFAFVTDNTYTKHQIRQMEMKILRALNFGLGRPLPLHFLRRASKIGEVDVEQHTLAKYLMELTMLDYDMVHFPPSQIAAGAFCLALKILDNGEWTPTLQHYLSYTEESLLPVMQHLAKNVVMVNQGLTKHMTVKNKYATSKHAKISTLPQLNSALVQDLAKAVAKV
Sequence of Cyclin-dependent kinase 7/ cyclin H (P51946 whole entry): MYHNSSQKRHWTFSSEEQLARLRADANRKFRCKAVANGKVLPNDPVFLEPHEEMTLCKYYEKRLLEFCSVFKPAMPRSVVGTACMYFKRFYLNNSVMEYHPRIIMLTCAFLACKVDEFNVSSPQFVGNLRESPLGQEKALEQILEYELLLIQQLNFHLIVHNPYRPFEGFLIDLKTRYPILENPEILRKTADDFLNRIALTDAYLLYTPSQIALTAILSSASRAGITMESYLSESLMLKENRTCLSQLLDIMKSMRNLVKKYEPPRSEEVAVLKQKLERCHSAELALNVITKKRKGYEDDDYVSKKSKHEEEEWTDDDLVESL
Sequence of Cyclin-dependent kinase 7/ cyclin H (P50613 whole entry): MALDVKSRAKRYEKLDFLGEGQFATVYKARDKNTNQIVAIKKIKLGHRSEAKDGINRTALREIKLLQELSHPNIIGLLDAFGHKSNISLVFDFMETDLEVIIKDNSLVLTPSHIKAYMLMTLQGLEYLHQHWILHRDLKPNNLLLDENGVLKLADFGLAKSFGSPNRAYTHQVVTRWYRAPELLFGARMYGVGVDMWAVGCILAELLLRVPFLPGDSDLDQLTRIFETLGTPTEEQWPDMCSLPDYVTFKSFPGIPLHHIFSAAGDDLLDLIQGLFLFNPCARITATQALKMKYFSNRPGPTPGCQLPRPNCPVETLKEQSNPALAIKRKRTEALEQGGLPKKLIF

As to `Cc1ccc(Nc2nccc(-c3nn(C)c4ccccc34)n2)cc1`, the concentration for 50% growth inhibition (GI50) is 8.64 µM in the assay on HCT-116 [1] and 6.1 µM in the assay on MCF7.
For `CCc1nn(-c2ccnc(Nc3ccc(S(N)(=O)=O)cc3)n2)c2ncccc12`, the figures for the GI50 with HCT-116 [1] and in the assay with MCF7 were 6.34 µM and 0.88 µM, respectively.
As for `NS(=O)(=O)c1ccc(Nc2nccc(-c3nn(Cc4cccnc4)c4ccccc34)n2)cc1`, the figures for the Ki (in assay [2]; in assay [3]; on CDK9/cyclin T1) were 0.287 µM, over 5 µM and 0.207 µM, respectively. Also, the figures for the GI50 in the assay on HCT-116 [1] and in the assay with MCF7 were 5.13 µM and 2.63 µM, respectively.
The corresponding values for `NS(=O)(=O)c1ccc(Nc2nccc(-n3ncc4ccccc43)n2)cc1` are 0.028 µM, 0.328 µM, 0.091 µM, 0.59 µM and 1.87 µM.
On the same counts, the results for `CCCn1nc(-c2ccnc(Nc3ccc(S(N)(=O)=O)cc3)n2)c2ccccc21` are 0.127 µM, over 5 µM, 0.176 µM, 6.74 µM and 0.59 µM.
Consider `CCc1nn(-c2ccnc(Nc3cccc(S(N)(=O)=O)c3)n2)c2ncccc12`, for which the GI50 in the assay with HCT-116 [1] came to 65.1 µM; with MCF7 it was 73.2 µM.
On the same counts, the results for `Clc1ccc(Nc2nc3ncccc3n2Cc2ccccc2)cc1` are 59.5 µM and 48 µM.
Take `Brc1cccc(Nc2nc3ncccc3n2Cc2ccccc2)c1`: the values for the GI50 with HCT-116 [1] and with MCF7 were 77.7 µM and 78.7 µM, respectively.
On the same counts, the results for `CCn1nc(-c2ccnc(Nc3ccc([N+](=O)[O-])cc3)n2)c2ccccc21` are 4.06 µM and 24 µM.
On the same counts, the results for `Cc1ccc(Nc2nc3ncccc3n2Cc2ccccc2)cc1[N+](=O)[O-]` are 40.4 µM and 27.8 µM.
The corresponding values for `Cc1nn(-c2ccnc(Nc3ccc(S(N)(=O)=O)cc3)n2)c2ncccc12` are 8.84 µM and 8.64 µM.
Turning to `NS(=O)(=O)c1cccc(Nc2nccc(-n3ncc4ccccc43)n2)c1`, the values for the Ki (in assay [2]; in [3]; at CDK9/cyclin T1) were 0.053 µM, over 5 µM and 0.017 µM, respectively. Further, the GI50 was determined as 0.75 µM in the assay on HCT-116 [1] and 5.56 µM in the assay on MCF7. The outcome with HCT-116 [4] and in the assay with HCT-116 [10] was inactive. Moreover, the outcome with HCT-116 [5], in the assay on HCT-116 [8], in the assay with HCT-116 [9], in the assay on HCT-116 [11] and in the assay with HCT-116 [12] was Active. For the same molecule, the inhibition result in assay [6] is “Active”. The inhibition entry in assay [7] is “inactive”.
With `c1ccc(Cn2c(Nc3ccccc3)nc3ncccc32)cc1`, the GI50 with HCT-116 [1] was found to be 64.7 µM; with MCF7, 52.5 µM.
`Cn1nc(-c2ccnc(Nc3ccc(O)cc3)n2)c2ccccc21`: the GI50 with HCT-116 [1] was 8.43 µM; in the assay on MCF7 it was 8.91 µM.
The corresponding values for `Cn1nc(-c2ccnc(Nc3ccc(Cl)cc3)n2)c2ccccc21` are 8.73 µM and 7.83 µM.
As for `NS(=O)(=O)c1cccc(Nc2nccc(-c3nn(Cc4cccnc4)c4ccccc34)n2)c1`, the Ki in [2] is 4.53 µM; in assay [3] it was over 5 µM; on CDK9/cyclin T1, 0.314 µM. Moreover, the GI50 in the assay on HCT-116 [1] stood at 8.28 µM; in the assay on MCF7 it was 5.27 µM. Further, in assay [13], the Ratio Ki amounted to 14.
Consider `NS(=O)(=O)c1cccc(Nc2nccc(-n3ncc4cccnc43)n2)c1`, for which the figures for the GI50 with HCT-116 [1] and in the assay with MCF7 were 14.6 µM and 6.93 µM, respectively.
Regarding `CCn1nc(-c2ccnc(Nc3cccc(S(N)(=O)=O)c3)n2)c2ccccc21`, the Ki in assay [2] is 0.471 µM; in assay [3], over 5 µM; on CDK9/cyclin T1, 0.154 µM. The GI50 in the assay on HCT-116 [1] is 9.01 µM; with MCF7 it was 7.26 µM.
As for `COc1ccc(Nc2nc3ncccc3n2Cc2ccccc2)cc1`, the results for the concentration for 50% growth inhibition (GI50) in the assay with HCT-116 [1] and in the assay on MCF7 were 87.3 µM and 59.1 µM, respectively.
For the molecule `CCn1nc(-c2ccnc(Nc3ccc(S(N)(=O)=O)cc3)n2)c2ccccc21`, the Ki is 0.055 µM in assay [2], over 5 µM in assay [3] and 0.253 µM at CDK9/cyclin T1. In addition, the figures for the GI50 in the assay with HCT-116 [1] and in the assay on MCF7 were 2.05 µM and 2.28 µM, respectively.
On the same counts, the results for `Cn1nc(-c2ccnc(Nc3ccc(S(N)(=O)=O)cc3)n2)c2ccccc21` are 0.096 µM, over 5 µM, 0.14 µM, 2.28 µM and 0.94 µM.
Take `Cc1cccc(Nc2nccc(-c3nn(C)c4ccccc34)n2)c1`: the figures for the GI50 in the assay with HCT-116 [1] and in the assay on MCF7 were 9.42 µM and 9.15 µM, respectively.
On the same counts, the results for `c1ccc(Cn2c(Nc3ccccc3)nc3cccnc32)cc1` are 60.2 µM and 51.8 µM.
The corresponding values for `CCn1nc(-c2ccnc(Nc3cccc([N+](=O)[O-])c3)n2)c2ccccc21` are 2.82 µM and 2.31 µM.
On the same counts, the results for `Cn1nc(-c2ccnc(Nc3ccc([N+](=O)[O-])cc3)n2)c2ccccc21` are 8.22 µM and 11.8 µM.
Regarding `Cc1nn(-c2ccnc(Nc3cccc(S(N)(=O)=O)c3)n2)c2ncccc12`, the GI50 is 24.8 µM with HCT-116 [1] and 19.9 µM in the assay on MCF7.
The corresponding values for `NS(=O)(=O)c1ccc(Nc2nccc(-n3ncc4cccnc43)n2)cc1` are 8.04 µM and 7.02 µM.
`CCCn1nc(-c2ccnc(Nc3cccc(S(N)(=O)=O)c3)n2)c2ccccc21`: the values for the Ki (in [2]; in [3]; on CDK9/cyclin T1) were 0.945 µM, over 5 µM and 0.285 µM, respectively. Besides, the GI50 in the assay on HCT-116 [1] turned out to be 7.95 µM; with MCF7 it was 4.26 µM.
As to `CCCn1nc(-c2ccnc(Nc3ccc(O)cc3)n2)c2ccccc21`, the figures for the GI50 in the assay on HCT-116 [1] and with MCF7 were 5.45 µM and 3.34 µM, respectively.
Take `Cn1nc(-c2ccnc(Nc3cccc([N+](=O)[O-])c3)n2)c2ccccc21`: the GI50 came out at 0.49 µM with HCT-116 [1] and 0.58 µM in the assay with MCF7.
For the molecule `CCn1nc(-c2ccnc(Nc3ccc(O)cc3)n2)c2ccccc21`, the GI50 in the assay with HCT-116 [1] stood at 5.29 µM; with MCF7, 5.78 µM.
The corresponding values for `Cn1nc(-c2ccnc(Nc3cccc(Cl)c3)n2)c2ccccc21` are 6.4 µM and 5.97 µM.
The corresponding values for `Oc1ccc(Nc2nc3ncccc3n2Cc2ccccc2)cc1` are 72.6 µM and 52.5 µM.
On the same counts, the results for `O=[N+]([O-])c1cccc(Nc2nc3ncccc3n2Cc2ccccc2)c1` are 41.7 µM and 24.2 µM.
On to `Clc1cccc(Nc2nc3ncccc3n2Cc2ccccc2)c1`, for which the GI50 in the assay with HCT-116 [1] was 36.3 µM; in the assay on MCF7, 43.5 µM.
Regarding `Cn1nc(-c2ccnc(Nc3cccc(O)c3)n2)c2ccccc21`, the GI50 stood at 17.2 µM in the assay with HCT-116 [1] and 28.2 µM in the assay on MCF7.
The corresponding values for `CCn1nc(-c2ccnc(Nc3cccc(O)c3)n2)c2ccccc21` are 36.6 µM and 33.5 µM.
For `Cn1nc(-c2ccnc(Nc3cccc(S(N)(=O)=O)c3)n2)c2ccccc21`, the figures for the Ki (in assay [2]; in [3]; at CDK9/cyclin T1) were 0.061 µM, over 5 µM and 0.098 µM, respectively. For the same molecule, the GI50 with HCT-116 [1] was 1.98 µM; with MCF7 it was 2.27 µM.
